Screens from PubChem BioAssay.
A selection: hits, their analogues and other compounds. The true share with any hit is near 2%.
PP5 primary: blocks human protein phosphatase 5 activity; P53041; purified PP5c, OMFP substrate fluorescence; inhibition, % at 6.7 µM; 320,000 tested, 0.18% active; AID 1987;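 active means inhibition above the campaign's mean inhibition across all tested compounds plus 3 SD, cut at about 9.5% in these data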;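 further: 0% = DMSO only and 100% = 100 µM cantharidin control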
UCH37 DUB inh: blocks the human deubiquitinase UCH37; 330,000 tested, 0.33% active; purified proteasome/UCH37, Ub-AMC cleavage fluorescence; AID 588478; inhibition, % (no concentration beside the values);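 active means mean inhibition over replicate wells above about 20%, limit read from the data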;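 further: 0% = compound-free wells with enzyme and 100% = wells lacking proteasome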
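assay system = human UCH37 enzyme supplied as purified proteasome complex | amount = proteasome at 0.15 nM in the dispensed enzyme solution | schedule = 30 min compound-proteasome preincubation then 25 min substrate reaction, room temperature | measured by = fluorescence, ex 355 nm, em 460 nm | benchmarks = no-proteasome wells (full inhibition) and compound-free wells (no inhibition)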
Apaf1 inhib: inhibitors of human Apaf-1 apoptosome; 330,000 tested, 0.71% active; AID 489030; inhibition, % at 20 µM; O14727; reconstituted apoptosome caspase-3 activity, DEVD-Rh110 fluorescence; active means inhibition of at least 40% at 20 µM;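 further: plate controls were DMSO wells for no effect and DEVD-CHO caspase inhibitor wells for full effect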
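Material: biochemical Apaf-1 apoptosome reconstitution. Medium: Hepes buffer, pH 7.5. Also added: cytochrome c activation, bis-DEVD rhodamine 110 substrate. Timing: 30 min compound preincubation, 50 min activation, room temperature. Measured by: rhodamine 110 fluorescence at Ex 480/Em 540 nm.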
CTSL1 counter: counter-screen for PFM18AAP inhibitors: inhibitors of F. hepatica cathepsin L1. 300,000 tested, 0.49% active. inhibition, % at 5.96 µM. AID 1906. recombinant F. hepatica cathepsin L1, Z-Leu-Arg-MCA fluorescence;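 active means inhibition above the mean of all tested compounds plus 3 SD, set per screening campaign, cut at about 17% in these data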;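 further: 0% = plate median of test compound wells and 100% = 1 µM Z-Phe-Ala-diazomethylketone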
GSTO1 inh: GSTO1 inhibition, counter-screen for RBBP9 inhibitors. P78417. recombinant GSTO1, activity-based probe fluorescence polarization. inhibition, % at 5.96 µM. 300,000 tested, 1.1% active. AID 1974;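 active means inhibition above the campaign mean inhibition plus 3 SD, cut at about 35% in these data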;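 further: 0% = GSTO1-1 with DMSO and 100% = wells lacking GSTO1-1 enzyme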
PAD4 inh: blocks human protein arginine deiminase 4; Q9UM07; recombinant PAD4, RCA probe fluorescence polarization; inhibition, % at 6.36 µM; 330,000 tested, 0.41% active; AID 485272;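 active means percent inhibition above a cutoff equal to the mean of all tested compounds plus 3 SD, cut at about 15% in these data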;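 further: 0% = PAD4 with RCA probe and DMSO and 100% = probe without PAD4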
Target sequence (Q9UM07 whole entry, looked up): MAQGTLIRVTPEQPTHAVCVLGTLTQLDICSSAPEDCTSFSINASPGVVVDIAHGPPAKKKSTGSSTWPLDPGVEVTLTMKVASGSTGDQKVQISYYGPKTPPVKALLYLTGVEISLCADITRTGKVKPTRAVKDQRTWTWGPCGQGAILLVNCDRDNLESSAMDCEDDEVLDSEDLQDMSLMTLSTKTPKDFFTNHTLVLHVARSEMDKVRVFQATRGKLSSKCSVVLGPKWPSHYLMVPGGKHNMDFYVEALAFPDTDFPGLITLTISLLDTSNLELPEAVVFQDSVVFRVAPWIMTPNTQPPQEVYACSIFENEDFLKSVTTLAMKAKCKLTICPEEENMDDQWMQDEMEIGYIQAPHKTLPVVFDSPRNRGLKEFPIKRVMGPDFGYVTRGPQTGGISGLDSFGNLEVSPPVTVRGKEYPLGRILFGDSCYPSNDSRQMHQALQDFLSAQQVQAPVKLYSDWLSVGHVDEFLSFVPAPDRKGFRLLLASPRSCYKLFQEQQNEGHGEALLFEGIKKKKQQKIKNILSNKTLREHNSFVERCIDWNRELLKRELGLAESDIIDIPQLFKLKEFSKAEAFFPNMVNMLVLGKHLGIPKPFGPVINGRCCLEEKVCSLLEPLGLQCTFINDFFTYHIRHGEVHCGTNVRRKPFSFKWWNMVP
PP5 conf: confirmation of human PP5 phosphatase inhibitors; Purified PP5, fluorogenic phosphatase substrate, fluorescence; inhibition, % at 6.7 µM; shares compounds with PP5 primary; 460 tested, 22% active; in the data active means inhibition above about 9.5%
PP1 counter 3x: inhibits human PP1 phosphatase in PP5 counter-screen; shares compounds with PP5 primary; PP1 enzyme, fluorescent phosphatase substrate; inhibition, % at 6.7 µM; 460 tested, 4% active; AID 2355; in the data active means inhibition above about 16%
* = called active by the depositor; · = no result shown.

SMILES	PP5 primary	UCH37 DUB inh	Apaf1 inhib	CTSL1 counter	GSTO1 inh	PAD4 inh	PP5 conf	PP1 counter 3x
O=C(O)CCC(=O)c1c[nH]c2ccccc12	12*	5	1	-8	-9	-2	-6	-2
O=[N+]([O-])c1ccc(N(c2ccccc2)c2ccccc2)cc1	9.9*	-2	4	2	8	-8	-2	-1
O=C(CCN1CCN(CCO)CC1)Nc1ccc(OCc2ccccc2)cc1	10*	2	-1	0	3	1	-2	-3
NC(=O)c1ccc(C(F)(F)F)n(Cc2c(Cl)cccc2Cl)c1=O	12*	-2	34	3	14	-2	6	8
COc1cc(/C=C/C(=O)Nc2cc(C(F)(F)F)ccc2Cl)cc(OC)c1OC	9.9*	-26	10	0	-15	5	4	3
COc1cc(CC(=O)NN=Cc2ccc([N+](=O)[O-])cc2)c([N+](=O)[O-])cc1OC	·	10	·	·	·	·	·	·
O=C(NN=Cc1ccc(OCc2ccccc2)cc1)c1ccncc1	·	-66	·	·	·	·	·	·
C=CCc1cccc(C=NNC(=O)CNc2ccccc2OC)c1O	·	-1	·	·	·	·	·	·
CCOc1ccc(NC(=O)N2CCC(C(N)=O)(N3CCCCC3)CC2)cc1	11*	0	-2	-4	5	-2	-2	-1
O=C(Nc1ccc(OCC(F)(F)C(F)F)c(C(F)(F)F)c1)c1ccccc1	9	2	14	2	-5	4	·	·
Cc1ccc(S(=O)(=O)N2CCN(S(=O)(=O)c3c(C)n[nH]c3C)CC2)cc1C	16*	-1	-14	·	·	3	3	2
CCOc1cc2c(cc1OCC)C(c1ccc(OC)c(OC)c1)N(c1ccc(C(=O)O)cc1)C(=O)C2 (configuration not stated)	0	3	2	5	2	-2	·	·
S=c1[nH]nc(-c2ccccn2)n1N=Cc1c(Cl)cccc1Cl	·	6	·	·	·	·	·	·
COCCOC(=O)C1=C(C)NC(=O)NC1c1cn(-c2ccccc2)nc1-c1cccs1 (configuration not stated)	6	-1	12	-1	4	-5	·	·
NC(=NOC(=O)CCC1CCCC1)c1cccc([N+](=O)[O-])c1	·	1	·	·	·	·	·	·
Clc1ccc(OCCn2ccnc2)cc1Cl	10*	4	-16	1	-5	-6	-2	-3
O=C1N/C(=N/O)S/C1=C/c1cccc([N+](=O)[O-])c1	0	5	6	-1	2	-2	·	·
Cc1cccc(NN=Cc2ccc(O)c(O)c2O)c1	·	7	·	·	·	·	·	·
Cc1ccnc(NC(=O)COC(=O)c2ccc(F)cc2F)n1	15*	-2	-14	-1	6	-2	-5	-5
Cc1ccc(NC(=O)CN(C)C(=O)c2cccnc2Nc2cccc(C(F)(F)F)c2)cc1	11*	2	26	5	-2	0	9	10
COc1ccc(/C=C/C(=O)Nc2cc(C(F)(F)F)ccc2Cl)cc1OC	6	-23	7	-5	-16	-3	·	·
O=C(Nc1ccc(OCC(F)(F)C(F)F)c(C(F)(F)F)c1)c1ccccc1O	11*	-11	22	5	-15	0	6	5
O=C(Nc1ccc(O)cc1)/C(=C\C=C\c1ccccc1)NC(=O)c1ccccc1	12*	8	-12	1	-6	1	-2	-2
CCOC(=O)Cn1c(-c2ccccc2)nc2ccccc2c1=O	11*	0	20	3	11	-6	-2	-2
Cn1ccnc1C(=O)c1ccc(Cl)c(S(=O)(=O)N2CCOCC2)c1	10.0*	4	-16	1	9	-2	-3	-3
SMILES	PP5 primary	UCH37 DUB inh	Apaf1 inhib	CTSL1 counter	GSTO1 inh	PAD4 inh	PP5 conf	PP1 counter 3x
COC(=O)C1=C(C)NC(C)=C(C(=O)OC)C1c1cn(-c2ccccc2)nc1-c1ccco1	14*	-32	8	0	-3	-1	2	3
O=C1CC(N2CCN(c3ccc(Cl)cc3)CC2)C(=O)N1c1ccccc1 (configuration not stated)	10*	2	3	-3	3	5	-2	-3
CCOc1ccc(C2c3cc(OC)c(OC)cc3CC(=O)N2c2ccc(OC)cc2)cc1 (configuration not stated)	9.7*	-2	22	3	6	-5	1	0
Cc1onc(-c2ccccc2)c1C(=O)NN=C/C=C/c1ccccc1	·	2	·	·	·	·	·	·
O=C(NCCc1ccccc1)C(=NO)c1ccccc1	·	0	·	·	·	·	·	·
Cc1ccc(Nc2nc(NN=Cc3c[nH]c4ccccc34)nc(N3CCOCC3)n2)cc1	·	0	·	·	·	·	·	·
O=C1N/C(=N\S(=O)(=O)Cc2ccccc2)S/C1=C/c1cccc([N+](=O)[O-])c1	11*	·	4	2	-6	5	-2	6
CCCCOC(=O)Cn1c(-c2ccccc2)nc2ccccc2c1=O	1	4	14	2	4	-2	·	·
COc1cccc(NC(=O)CN(C)C(=O)c2ccccc2OCC(=O)Nc2cccc(C(F)(F)F)c2)c1	0	2	20	2	-10	-5	·	·
Cc1cccc(NC(=O)C2CCN(S(C)(=O)=O)CC2)c1C	11*	·	-12	2	5	-5	-8	-6
O=C(NN=C1CCS(=O)(=O)c2ccc(F)cc21)c1ccc(O)cc1	·	3	·	·	·	·	·	·
COc1ccc(-c2nc(NN=C(C)c3ccc(O)cc3)c3ccccc3n2)cc1	·	4	·	·	·	·	·	·
CN1CCN(CCC(=O)Nc2ccc(OCc3ccccc3)cc2)CC1	0	-1	-3	-3	5	-3	·	·
COc1cccc(NC(=O)CN(C)C(=O)c2cccnc2Nc2cccc(C(F)(F)F)c2)c1	14*	4	15	·	·	-3	9.7*	10
COc1cccc(CNC(=O)C2CCN(S(=O)(=O)c3ccccc3)CC2)c1	12*	3	-11	-2	-1	-4	-3	-3
CCOC(=O)N1CCN(C(=O)c2cccn3c(=O)c4cc(Br)ccc4nc23)CC1	0	0	8	-1	7	-6	·	·
O=C1CC(N2CCN(c3ccccc3)CC2)C(=O)N1c1cccc(Cl)c1 (configuration not stated)	-1	3	-1	-7	-7	-2	·	·
Cn1ccnc1C(=O)c1ccc(S(=O)(=O)N2CCCC2)cc1	-1	3	-4	0	-2	-2	·	·
Cc1cccc(OCCn2ccnc2)c1	-1	-1	-9	1	4	-4	·	·
CCOc1ccc(N(CC(=O)Nc2c(C)cccc2C)S(=O)(=O)c2c(C)[nH]c(=O)[nH]c2=O)cc1	12*	5	4	0	3	-3	-7	-6
CCOC(=O)N1CCN(C(=O)c2cccn3c(=O)c4cc(Cl)ccc4nc23)CC1	11*	-336	5	0	7	-1	-5	-5
